# Results gathered from unrelated publications.
# Protocols differ between the studies behind these lines.
# Observed: cell growth or viability
Structure (SMILES),cell line,assay,conditions,measurement,value
COc1cccc(Oc2ccccc2NC(=O)CNC(=O)c2cccc3ccccc23)c1,OVCAR-4,SRB,48 h,GI50,776 nM
CCOc1ccc(/C=C2\SC(=S)N(CC(=O)Nc3ccccc3)C2=O)cc1,A549,MTT,10 µM,inhibition,48.2%
COc1ccc(-c2ccc(-c3ccc(C(=N)N)nc3)s2)cc1Cl,OVCAR-4,SRB,,GI50,1740 nM
O=C1Nc2ccccc2C1=NNc1nnc2n1N=C(c1ccccc1)CS2,OVCAR-4,SRB,10 µM,inhibition,41%
NC(=O)c1cc(Cl)ccc1NC(=O)COc1ccccc1,OVCAR-4,,,GI50,> 100000 nM
CC(C)C[C@H](NC(=O)[C@H](Cc1ccccc1)NC(=O)c1cnccn1)B(O)O,HCC38,ATP luminescence,,IC50,9.9 nM
COc1cccc(NC(=O)CN2C(=O)/C(=C/c3cccs3)SC2=S)c1,A549,MTT,10 µM,inhibition,12.4%
Cn1nnc2c(C(N)=O)ncn2c1=O,AZ-521,,,EC50,173000 nM
COc1cc(-c2ccc(-c3ccc(C(=N)N)nc3)s2)cc(OC)c1OC,OVCAR-4,SRB,,GI50,2690 nM
COc1cccc(NC(=O)CN2C(=O)/C(=C/c3ccco3)SC2=S)c1,A549,MTT,10 µM,inhibition,13.7%
